For two compounds, Stimulation, increase in temperature and EU results are on record in ChEMBL document CHEMBL1126064, “Enzymatic synthesis and comparative biological evaluation of a phosphonate analogue of the lipid A precursor” (1992).

In assay [1] the target is T1, Ornithine decarboxylase (Mus musculus) (UniProt P00860).
T1 sequence (whole entry): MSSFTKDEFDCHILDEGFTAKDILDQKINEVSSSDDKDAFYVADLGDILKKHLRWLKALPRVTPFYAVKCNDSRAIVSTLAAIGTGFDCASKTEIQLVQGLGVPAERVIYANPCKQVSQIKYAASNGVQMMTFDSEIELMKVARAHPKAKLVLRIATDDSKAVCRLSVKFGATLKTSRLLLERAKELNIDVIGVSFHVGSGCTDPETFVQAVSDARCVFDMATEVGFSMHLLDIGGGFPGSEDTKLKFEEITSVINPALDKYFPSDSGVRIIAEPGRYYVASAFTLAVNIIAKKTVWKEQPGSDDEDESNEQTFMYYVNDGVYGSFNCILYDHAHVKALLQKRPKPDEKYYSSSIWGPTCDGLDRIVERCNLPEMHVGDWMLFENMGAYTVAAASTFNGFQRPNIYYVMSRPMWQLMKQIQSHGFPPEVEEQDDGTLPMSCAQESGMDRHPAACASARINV
In words: Compound was evaluated for the stimulation of Ornithine decarboxylase (ODC) activity in murine macrophagelike cell line RAW264 as a parameter for macrophage stimulation, and the pyrogenicity test in rabbits at a concentration of 2 ug/ml. Put shortly:
(§1)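 RAW-264 cells at 5.5 × 10^5 cells/mL in serum-free DMEM-H21 with 15 mM HEPES and 1 mM pyruvate, held overnight at 37 °C/5% CO2. Murine γ-IFN (2000 units/mL) and test material in pyrogen-free water then added for 4 h. Cells were lysed by sonication, and ODC in the supernatant was assayed with [3H]-L-ornithine plus 1 mM L-ornithine stock, 60 min at 37 °C. LPS 5 ng/mL served as internal standard.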

The subject of assay [2] is Oryctolagus cuniculus. In words: Increase in temperature of three rabbits treatment with the compound at a dose of 1 ug/kg. The format is functional.
Assay [3] addresses T1, Ornithine decarboxylase (Mus musculus). In words: Compound was evaluated for the stimulation of Ornithine decarboxylase (ODC) activity in murine macrophagelike cell line RAW264 as a parameter for macrophage stimulation, and the pyrogenicity test in rabbits at a concentration of 0.5 ug/ml. Put shortly:
as §1

The target is the same in assay [4]. In words: Compound was evaluated for the stimulation of Ornithine decarboxylase (ODC) activity in murine macrophagelike cell line RAW264 as a parameter for macrophage stimulation, and the pyrogenicity test in rabbits at a concentration of 0.1 ug/ml. Put shortly: as §1
Assay [5] shares this target. Description: Compound was evaluated for the stimulation of Ornithine decarboxylase (ODC) activity in murine macrophagelike cell line RAW264 as a parameter for macrophage stimulation, and the pyrogenicity test in rabbits at a concentration of 0.02 ug/ml. Put shortly:
as §1

A short description of assay [6]: Endotoxic activity determined by limulus amoebocyte lysate (LAL) assay.
Assay [7] has as its target T1, Ornithine decarboxylase (Mus musculus). Description: Compound was evaluated for the stimulation of Ornithine decarboxylase (ODC) activity in murine macrophagelike cell line RAW264 as a parameter for macrophage stimulation, and the pyrogenicity test in rabbits at a concentration of 10 ug/ml. Put shortly: as §1
The test system of assay [8] is Oryctolagus cuniculus. Description: Increase in temperature of three rabbits treatment with the compound at a dose of 50 ug/kg. The format is functional.

Molecules are shown by their SMILES.

Regarding `CCCCCCCCCCCC(O)CC(=O)N[C@@H]1C(OCC2OC(OP(=O)(O)O)[C@@H](NC(=O)CC(O)CCCCCCCCCCC)C(OC(=O)CC(O)CCCCCCCCCCC)[C@@H]2O)OC(CO)[C@@H](O)C1OC(=O)CC(O)CCCCCCCCCCC` (stereo partly specified), the Stimulation in assay [1] was determined as 98%; in assay [3] it was 60%; in assay [4], 30%; in assay [5] it was 2%; in assay [7], 97%. The increase in temperature in assay [2] was determined as 2.1; in assay [8], 5.95. This compound gave an EU in assay [6] of 80000 g⁻¹.
Regarding `CCCCCCCCCCCC(O)CC(=O)N[C@@H]1C(OCC2OC(P(=O)(O)O)[C@@H](NC(=O)CC(O)CCCCCCCCCCC)C(OC(=O)CC(O)CCCCCCCCCCC)[C@@H]2O)OC(CO)[C@@H](O)C1OC(=O)CC(O)CCCCCCCCCCC` (stereo partly specified) [PHOSPHONATE ANALOGUE OF LIPID A], the Stimulation in assay [1] came out at 75%; in assay [3] it was 70%; in assay [4], 20%; in assay [5], 5%; in assay [7], 84%. Also, the increase in temperature was found to be 2.1 in assay [2] and 6.6 in assay [8]. Moreover, the EU in assay [6] was 30000 g⁻¹.
